Reference: ChEMBL document CHEMBL3745617 (J Med Chem, 2015)
Calls of active or inactive are those of the source. No cut-off for these calls is given here.

How the values were obtained:
[1] = Half life in Sprague-Dawley rat at 1 mg/kg, iv; type: ADME, organism-based; conditions: in vivo
[2] = Mean residence time (0 to infinity) in Sprague-Dawley rat at 1 mg/kg, iv; type: ADME, organism-based; conditions: in vivo
[3] = Antiproliferative activity against human U937 cells after 72 hrs by CelltiterGlo assay; type: functional; conditions: U-937, 72 h
[4] = Oral bioavailability in Sprague-Dawley rat at 10 mg/kg; type: ADME, organism-based; conditions: in vivo
[5] = test system: MV4-11; assay: Antitumor activity against human MV4-11 cells xenografted in nu/nu mouse assessed as tumor weight at 50 mg/kg/day administered via oral gavage measured after 22 days of treatment (reference value: 2.5 g); type: functional
[6] = Antiproliferative activity against human SU-DHL-2 cells after 72 hrs by CelltiterGlo assay; type: functional; conditions: SU-DHL-2, 72 h
[7] = test system: Receptor-type tyrosine-protein kinase FLT3 (Homo sapiens), P36888 [UNDEFINED MUTATION]; conditions: BaF3
[8] = target: Tyrosine-protein kinase Lck (Homo sapiens) (UniProt P06239); assay: Inhibition of LCK (unknown origin) expressed in BaF3 cells assessed as inhibition of cell proliferation after 72 hrs by CelltiterGlo assay; type: cell-based
[9] = target: Receptor-type tyrosine-protein kinase FLT3 (Homo sapiens) (UniProt P36888); conditions: MV4-11, 0.03 to 3 uM
[10] = test system: MV4-11; assay: Cell cycle arrest in human MV4-11 cells assessed as accumulation at G0/G1 phase at 0.03 to 1 uM after 24 hrs by flow cytometry; type: functional, cell-based
[11] = target: Platelet-derived growth factor receptor beta (Homo sapiens) (UniProt P09619); assay: Inhibition of PDGFRB (unknown origin) expressed in BaF3 cells assessed as inhibition of cell proliferation after 72 hrs by CelltiterGlo assay; type: cell-based
[12] = Tmax in Sprague-Dawley rat at 10 mg/kg, po; type: ADME, organism-based; conditions: in vivo
[13] = Antiproliferative activity against human MOLM13 cells after 72 hrs by CelltiterGlo assay; type: functional; conditions: MOLM-13, 72 h
[14] = Clearance in Sprague-Dawley rat at 1 mg/kg, iv; type: ADME, organism-based; conditions: in vivo
[15] = target: Hepatocyte growth factor receptor (Homo sapiens) (UniProt P08581); assay: Inhibition of MET (unknown origin) expressed in BaF3 cells assessed as inhibition of cell proliferation after 72 hrs by CelltiterGlo assay; type: cell-based
[16] = test system: MV4-11; assay: Antiproliferative activity against human MV4-11 cells after 72 hrs by CelltiterGlo assay; type: functional; conditions: MV4-11, 72 h
[17] = target: Mast/stem cell growth factor receptor Kit (Homo sapiens, UniProt P10721); assay: Inhibition of c-KIT (unknown origin) by ADP-Glo assay
Outline: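 Biochemical activity assay in ADP-Glo format using purified c-KIT kinase protein. It was run to confirm the binding-panel findings.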

[18] = test system: MOLM-13; assay: Induction of apoptosis in human MOLM13 cells assessed as cleaved PARP level at 0.03 to 1 uM after 12 hrs by immunoblot analysis; type: functional, cell-based
[19] = target: Receptor-type tyrosine-protein kinase FLT3 (Homo sapiens) (UniProt P36888); conditions: MOLM-13, 0.03 to 3 uM
[20] = target: Tyrosine-protein kinase Srms (Homo sapiens) (UniProt Q9H3Y6); assay: Inhibition of SRMS (unknown origin) assessed as remaining activity at 1 uM relative to control
Outline: (§1)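 KinomeScan competition binding panel of 468 kinases, with the compound tested at 1 µM. Each kinase's result is reported as percent activity remaining relative to a DMSO control.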

[21] = Antiproliferative activity against human U2932 cells after 72 hrs by CelltiterGlo assay; type: functional; conditions: U2932, 72 h
[22] = target: Receptor-type tyrosine-protein kinase FLT3 (Homo sapiens) (UniProt P36888); conditions: MOLM-14, 0.03 to 3 uM
[23] = Cell cycle arrest in human MOLM14 cells assessed as accumulation at G0/G1 phase at 0.03 to 1 uM after 24 hrs by flow cytometry; type: functional, cell-based; conditions: MOLM-14
[24] = target: Tyrosine-protein kinase HCK (Homo sapiens) (UniProt P08631); assay: Inhibition of HCK (unknown origin) expressed in BaF3 cells assessed as inhibition of cell proliferation after 72 hrs by CelltiterGlo assay; type: cell-based
[25] = target: Receptor-type tyrosine-protein kinase FLT3 (Homo sapiens) (UniProt P36888); conditions: MOLM-14, 0.03 to 3 uM; remark: listed apart in the source
[26] = Half life in Sprague-Dawley rat at 10 mg/kg, po; type: ADME, organism-based; conditions: in vivo
[27] = AUC (0 to t) in Sprague-Dawley rat at 1 mg/kg, iv; type: ADME, organism-based; conditions: in vivo
[28] = target: Dual specificity mitogen-activated protein kinase kinase 5 (Homo sapiens) (UniProt Q13163); assay: Inhibition of MEK5 (unknown origin) assessed as remaining activity at 1 uM relative to control; outline: as §1
[29] = AUC(0 to infinity) in Sprague-Dawley rat at 10 mg/kg, po; type: ADME, organism-based; set-up: dose 10 mg/kg, route oral, time infinity; conditions: in vivo
[30] = AUC(0 to t) in Sprague-Dawley rat at 10 mg/kg, po; type: ADME, organism-based; conditions: in vivo
[31] = Cmax in Sprague-Dawley rat at 10 mg/kg, po; type: ADME, organism-based; set-up: dose 10 mg/kg, route oral; conditions: in vivo
[32] = test system: MOLM-14; assay: Induction of apoptosis in human MOLM14 cells assessed as cleaved caspase-3 level at 0.03 to 1 uM after 24 hrs by immunoblot analysis; type: functional, cell-based
[33] = test system: Receptor-type tyrosine-protein kinase FLT3 (Homo sapiens), P36888 [UNDEFINED MUTATION]; conditions: BaF3; remark: listed apart in the source
[34] = test system: Receptor-type tyrosine-protein kinase FLT3 (Homo sapiens), P36888 [D835V]; conditions: BaF3
[35] = target: Receptor tyrosine-protein kinase erbB-3 (Homo sapiens) (UniProt P21860); assay: Inhibition of ERBB3 (unknown origin) assessed as remaining activity at 1 uM relative to control
Outline: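 KinomeScan competitive binding panel of 468 kinases. Compound tested at a single 1 µM concentration. Read-out is percent of kinase activity remaining relative to a DMSO control.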

[36] = target: Tyrosine-protein kinase BTK (Homo sapiens, UniProt Q06187); assay: Inhibition of BTK (unknown origin) by ADP-Glo assay
[37] = target: Epidermal growth factor receptor (Homo sapiens) (UniProt P00533); assay: Inhibition of EGFR (unknown origin) expressed in BaF3 cells assessed as inhibition of cell proliferation after 72 hrs by CelltiterGlo assay; type: cell-based
[38] = Apparent volume of distribution in Sprague-Dawley rat at 1 mg/kg, iv; type: ADME, organism-based; conditions: in vivo, read-out: Vd(app)
[39] = target: Proto-oncogene tyrosine-protein kinase receptor Ret (Homo sapiens) (UniProt P07949); assay: Inhibition of RET (unknown origin) expressed in BaF3 cells assessed as inhibition of cell proliferation after 72 hrs by CelltiterGlo assay; type: cell-based
[40] = test system: MV4-11; assay: Induction of apoptosis in human MV4-11 cells assessed as cleaved caspase-3 level at 0.03 to 1 uM after 48 hrs by immunoblot analysis; type: functional, cell-based

Tyrosine-protein kinase Lck (Homo sapiens), sequence (P06239 2-509 limits assumed): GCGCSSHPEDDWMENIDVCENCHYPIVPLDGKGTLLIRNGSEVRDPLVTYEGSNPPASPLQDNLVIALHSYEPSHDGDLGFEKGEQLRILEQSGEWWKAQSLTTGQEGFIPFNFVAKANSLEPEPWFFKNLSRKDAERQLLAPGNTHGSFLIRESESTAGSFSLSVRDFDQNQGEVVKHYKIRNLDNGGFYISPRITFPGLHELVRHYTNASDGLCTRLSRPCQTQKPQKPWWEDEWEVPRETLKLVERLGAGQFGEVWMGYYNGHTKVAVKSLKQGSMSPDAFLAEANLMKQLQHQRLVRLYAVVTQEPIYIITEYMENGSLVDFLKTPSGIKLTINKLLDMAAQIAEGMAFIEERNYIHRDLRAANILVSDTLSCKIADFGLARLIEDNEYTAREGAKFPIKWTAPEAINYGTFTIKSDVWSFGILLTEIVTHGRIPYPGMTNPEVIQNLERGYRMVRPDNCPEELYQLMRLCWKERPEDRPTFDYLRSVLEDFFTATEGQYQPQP
Proto-oncogene tyrosine-protein kinase receptor Ret (Homo sapiens), sequence (P07949 whole entry): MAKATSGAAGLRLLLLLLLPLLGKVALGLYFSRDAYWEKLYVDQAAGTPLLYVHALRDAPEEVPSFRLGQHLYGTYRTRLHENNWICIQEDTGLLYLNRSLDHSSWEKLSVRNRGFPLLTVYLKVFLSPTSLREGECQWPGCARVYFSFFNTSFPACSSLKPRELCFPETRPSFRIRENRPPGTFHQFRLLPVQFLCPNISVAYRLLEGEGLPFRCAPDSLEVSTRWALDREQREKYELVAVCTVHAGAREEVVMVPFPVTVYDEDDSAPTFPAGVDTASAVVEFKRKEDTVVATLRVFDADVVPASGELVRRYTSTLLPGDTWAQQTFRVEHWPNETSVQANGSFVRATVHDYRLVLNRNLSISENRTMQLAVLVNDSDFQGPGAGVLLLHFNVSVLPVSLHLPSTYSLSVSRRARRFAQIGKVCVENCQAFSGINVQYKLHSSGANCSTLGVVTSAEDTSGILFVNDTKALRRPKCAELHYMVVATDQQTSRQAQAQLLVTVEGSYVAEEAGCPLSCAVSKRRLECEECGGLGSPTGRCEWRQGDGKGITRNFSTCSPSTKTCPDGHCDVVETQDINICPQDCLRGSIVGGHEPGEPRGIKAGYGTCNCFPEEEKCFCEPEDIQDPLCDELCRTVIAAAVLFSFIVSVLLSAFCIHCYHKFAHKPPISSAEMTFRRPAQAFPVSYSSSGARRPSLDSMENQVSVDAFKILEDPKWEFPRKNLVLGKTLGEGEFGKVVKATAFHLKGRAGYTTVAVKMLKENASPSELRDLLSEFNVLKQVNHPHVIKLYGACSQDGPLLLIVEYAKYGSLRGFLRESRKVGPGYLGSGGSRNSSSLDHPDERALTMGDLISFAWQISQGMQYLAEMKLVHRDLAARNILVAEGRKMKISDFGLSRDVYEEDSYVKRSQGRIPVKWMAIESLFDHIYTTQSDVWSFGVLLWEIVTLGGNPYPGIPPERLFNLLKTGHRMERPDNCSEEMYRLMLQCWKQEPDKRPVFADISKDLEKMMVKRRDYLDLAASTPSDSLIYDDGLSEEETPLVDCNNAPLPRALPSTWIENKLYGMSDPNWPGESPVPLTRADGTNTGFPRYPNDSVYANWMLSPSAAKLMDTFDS
Tyrosine-protein kinase Srms (Homo sapiens), sequence (Q9H3Y6 whole entry): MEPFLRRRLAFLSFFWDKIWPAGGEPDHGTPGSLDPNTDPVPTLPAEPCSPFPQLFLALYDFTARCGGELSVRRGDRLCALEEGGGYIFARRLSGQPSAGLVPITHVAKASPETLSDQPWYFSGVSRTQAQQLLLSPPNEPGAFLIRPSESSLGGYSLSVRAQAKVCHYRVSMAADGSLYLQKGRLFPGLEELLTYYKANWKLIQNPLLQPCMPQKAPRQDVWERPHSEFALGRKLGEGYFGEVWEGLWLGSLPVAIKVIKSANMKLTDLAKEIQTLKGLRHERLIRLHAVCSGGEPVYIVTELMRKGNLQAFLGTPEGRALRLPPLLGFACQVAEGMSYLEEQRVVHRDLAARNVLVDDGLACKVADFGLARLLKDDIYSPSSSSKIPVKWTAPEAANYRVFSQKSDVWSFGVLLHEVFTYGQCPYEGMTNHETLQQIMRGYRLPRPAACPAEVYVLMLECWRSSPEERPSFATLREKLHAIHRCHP
Hepatocyte growth factor receptor (Homo sapiens), sequence (P08581 whole entry): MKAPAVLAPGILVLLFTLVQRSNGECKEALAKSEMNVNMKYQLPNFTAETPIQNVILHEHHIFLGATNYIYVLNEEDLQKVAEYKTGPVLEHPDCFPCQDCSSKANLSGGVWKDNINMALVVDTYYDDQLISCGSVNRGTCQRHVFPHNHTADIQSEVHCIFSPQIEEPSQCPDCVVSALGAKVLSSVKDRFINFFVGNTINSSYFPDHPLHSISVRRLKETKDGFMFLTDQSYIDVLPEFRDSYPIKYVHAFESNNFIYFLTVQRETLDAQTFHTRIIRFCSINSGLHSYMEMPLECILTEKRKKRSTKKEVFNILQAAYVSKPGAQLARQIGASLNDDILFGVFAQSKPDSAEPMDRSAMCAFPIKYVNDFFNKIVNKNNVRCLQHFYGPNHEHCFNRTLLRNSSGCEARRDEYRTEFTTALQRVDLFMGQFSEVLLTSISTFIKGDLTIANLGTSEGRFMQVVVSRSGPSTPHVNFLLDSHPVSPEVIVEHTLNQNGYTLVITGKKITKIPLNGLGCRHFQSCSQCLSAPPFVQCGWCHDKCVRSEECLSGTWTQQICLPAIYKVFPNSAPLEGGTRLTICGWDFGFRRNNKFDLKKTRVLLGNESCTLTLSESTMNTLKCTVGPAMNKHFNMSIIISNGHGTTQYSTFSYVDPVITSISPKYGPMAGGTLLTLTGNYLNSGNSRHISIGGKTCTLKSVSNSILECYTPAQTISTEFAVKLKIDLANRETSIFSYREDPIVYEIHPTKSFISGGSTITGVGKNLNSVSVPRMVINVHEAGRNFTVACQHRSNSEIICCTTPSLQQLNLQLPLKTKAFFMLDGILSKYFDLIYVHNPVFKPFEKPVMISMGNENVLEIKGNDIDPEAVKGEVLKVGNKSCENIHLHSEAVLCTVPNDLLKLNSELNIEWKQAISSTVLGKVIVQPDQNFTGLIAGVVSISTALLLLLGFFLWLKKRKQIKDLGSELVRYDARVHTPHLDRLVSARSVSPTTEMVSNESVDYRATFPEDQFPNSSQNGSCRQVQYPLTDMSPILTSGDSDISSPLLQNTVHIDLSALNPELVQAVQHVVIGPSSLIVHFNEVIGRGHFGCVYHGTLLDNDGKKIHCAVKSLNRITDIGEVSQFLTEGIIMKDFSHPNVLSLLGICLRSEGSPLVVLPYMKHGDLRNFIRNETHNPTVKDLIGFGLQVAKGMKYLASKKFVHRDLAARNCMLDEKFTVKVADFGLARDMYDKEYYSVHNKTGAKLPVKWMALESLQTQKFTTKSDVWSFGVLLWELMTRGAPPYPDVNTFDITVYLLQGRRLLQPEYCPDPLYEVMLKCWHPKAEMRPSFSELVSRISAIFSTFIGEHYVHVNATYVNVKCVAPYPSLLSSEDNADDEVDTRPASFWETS
Mast/stem cell growth factor receptor Kit, sequence (P10721 whole entry): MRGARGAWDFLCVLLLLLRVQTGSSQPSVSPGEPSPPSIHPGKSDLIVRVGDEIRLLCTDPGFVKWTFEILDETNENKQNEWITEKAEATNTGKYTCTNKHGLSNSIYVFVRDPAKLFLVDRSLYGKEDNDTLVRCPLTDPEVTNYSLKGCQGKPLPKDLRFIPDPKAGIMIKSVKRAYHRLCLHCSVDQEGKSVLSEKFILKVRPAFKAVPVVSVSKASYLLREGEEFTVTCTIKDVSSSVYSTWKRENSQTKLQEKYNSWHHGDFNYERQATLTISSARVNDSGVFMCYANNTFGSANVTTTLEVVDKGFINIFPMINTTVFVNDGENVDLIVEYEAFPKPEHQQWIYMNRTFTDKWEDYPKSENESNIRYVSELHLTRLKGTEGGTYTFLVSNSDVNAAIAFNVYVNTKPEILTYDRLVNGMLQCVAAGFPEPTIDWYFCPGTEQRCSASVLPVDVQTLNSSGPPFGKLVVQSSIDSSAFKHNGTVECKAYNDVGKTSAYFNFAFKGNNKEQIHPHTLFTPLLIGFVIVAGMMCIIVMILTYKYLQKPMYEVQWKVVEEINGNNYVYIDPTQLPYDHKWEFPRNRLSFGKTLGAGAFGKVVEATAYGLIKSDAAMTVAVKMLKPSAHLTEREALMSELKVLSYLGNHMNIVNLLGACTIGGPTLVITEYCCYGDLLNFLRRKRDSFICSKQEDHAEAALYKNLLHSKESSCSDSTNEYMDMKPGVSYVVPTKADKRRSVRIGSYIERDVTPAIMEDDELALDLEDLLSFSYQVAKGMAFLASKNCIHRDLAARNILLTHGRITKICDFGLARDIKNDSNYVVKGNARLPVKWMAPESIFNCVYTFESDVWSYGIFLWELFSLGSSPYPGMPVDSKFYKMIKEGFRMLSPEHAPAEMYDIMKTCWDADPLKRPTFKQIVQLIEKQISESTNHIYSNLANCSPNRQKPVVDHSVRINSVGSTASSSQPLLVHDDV
Tyrosine-protein kinase HCK (Homo sapiens), sequence (P08631 2-526 limits assumed): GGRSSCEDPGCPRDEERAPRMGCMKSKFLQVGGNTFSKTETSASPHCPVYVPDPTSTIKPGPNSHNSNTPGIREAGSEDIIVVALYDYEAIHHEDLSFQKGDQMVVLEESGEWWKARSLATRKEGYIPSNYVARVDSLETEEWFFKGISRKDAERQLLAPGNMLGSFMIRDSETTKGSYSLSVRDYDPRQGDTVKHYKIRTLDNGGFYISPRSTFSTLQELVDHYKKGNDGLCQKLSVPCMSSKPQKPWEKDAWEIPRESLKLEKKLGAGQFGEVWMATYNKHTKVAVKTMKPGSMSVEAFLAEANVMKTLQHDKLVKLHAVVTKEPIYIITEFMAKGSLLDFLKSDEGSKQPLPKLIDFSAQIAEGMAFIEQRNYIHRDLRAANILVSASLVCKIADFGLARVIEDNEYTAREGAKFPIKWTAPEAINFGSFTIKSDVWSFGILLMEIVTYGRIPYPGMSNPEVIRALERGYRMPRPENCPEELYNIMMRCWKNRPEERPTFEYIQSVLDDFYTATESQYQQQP

half-life [1]: 1.38 h
MRT inf [2]: 1.15 h
bioavailability [4]: 30.4%
GI50 [7]: 170 nM
GI50 [8]: 310 nM
inhibition [9]: Active
GI50 [11]: 680 nM
Tmax [12]: 1.67 h
clearance [14]: 26.9 mL/min/kg
GI50 [15]: 2200 nM
GI50 [16]: 22 nM
IC50 [17]: 559 nM
inhibition [19]: Active
Activity [20]: 0%
inhibition [22]: Active
GI50 [24]: 880 nM
inhibition [25]: Active
half-life [26]: 1.24 h
AUC(0-t) [27]: 607 ng·h/mL
Activity [28]: 0.45%
AUCinf [29]: 1880 ng·h/mL
AUC(0-t) [30]: 1830 ng·h/mL
Cmax [31]: 458 ng/mL
GI50 [33]: 220 nM
GI50 [34]: 3 nM
Activity [35]: 0.05%
IC50 [36]: 421 nM
GI50 [37]: 1800 nM
Vd [38]: 3.23 L/kg
GI50 [39]: 650 nM
SMILES: CN(C)CC(=O)N1CCC[C@@H](n2nc(-c3ccc(Oc4ccccc4)cc3)c3c(N)ncnc32)C1
GI50 [3]: 9700 nM
Activity [5]: 0.3 g
GI50 [6]: 5500 nM
Activity [10]: Active
GI50 [13]: 21 nM
Activity [18]: Active
GI50 [21]: 1600 nM
Activity [23]: Active
Activity [32]: Active
Activity [40]: Active
